Source: PMC3100537 (Biochemistry, 2011)
Where “and” joins values, the source holds several entries; their conditions need not be identical. Equal entries are not always repeated.

Experiments:
[1] = Non-denaturing gradient gel electrophoresis; format: physicochemical; conditions: Native-PAGE 4–20% Tris-glycine gel; stock solutions 1 mg/ml PBS, pH 7.4; 3 μg per well
physchem = conditions: pH 7.4, aqueous buffer
[2] = Circular dichroism spectroscopy, secondary structure; format: physicochemical
In short: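 Lipid-free peptide in 10 mM sodium phosphate, pH 7.4, at 25°C; 2 mg/ml stock diluted in the same buffer to 6–310 μM (18–1000 μg/ml). Four scans at 20 nm/min averaged per concentration. α-Helicity derived from molar ellipticity at 222 nm; [θ]222/[θ]208 ratio plotted against concentration. For TFE, 0.2 mg/ml peptide held ±50% TFE for 30 min at 25°C before scanning (n=3).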

[3] = Small angle X-ray scattering; format: physicochemical
In short: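 Concentration-scaled intensity at q = 0 converted to mass by calibration against lysozyme, xylanase and BSA. Ab initio shape from ten averaged modelling runs. Two independent peptide preparations measured.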

[4] = Gel-filtration chromatography; format: physicochemical
In short: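 Size-exclusion FPLC on Superdex 75 or Superdex Peptide columns equilibrated in PBS (10 mM phosphate, 150 mM NaCl, pH 7.4), run at 0.5 ml/min at room temperature. 0.2 ml of peptide stock (0.125 to 140 mg/ml; concentration set by A280) injected, with elution read at 280 or 215 nm. Columns calibrated with molecular weight standards. Stocks also run after 2 years' sterile storage at 4°C or 24 h at 37°C.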

J774 mouse macrophages = conditions: lipid-free peptide; cited from earlier work
[5] = DMS cross-linking / SDS-PAGE of self-associated forms; format: physicochemical; conditions: 20-fold molar excess DMS, 3 h, 25 °C; SDS-PAGE 10–20% Tricine gel
In short: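 Peptide at various concentrations reacted with 20-fold molar excess dimethylsuberimidate for 3 h at 25°C, then quenched with 50 mM Tris-HCl. Mixed with SDS loading buffer, boiled 1 min, and run on 10–20% Tris-Tricine SDS-PAGE. Protein stain visualized cross-linked species, sized against 1.7–40 kDa markers.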

Row | Substance | migration form on non-denaturing gel (aggregation) [1] | solubility (physchem) | α-helical content, presence of 50% TFE ([2]; 0.2 mg/ml, 50% TFE) | α-helical content, absence of TFE ([2]; 0.2 mg/ml, no TFE) | SAXS MW relative to monomeric weight of the peptide (3230 Da) ([3]; 2–8 mg/ml PBS pH 7.4) | aggregation detected from X-ray intensity profiles ([3]; peptide at 2–8 mg/ml PBS) | gel-filtration profile after prolonged storage ([4]; 2 years in PBS at 4 °C under sterile conditions, data not shown) | concentration at which monomeric ATI-5261 predominated ([4]; FPLC (Superdex 75 and Peptide columns) and SDS-PAGE/DMS cross-linking) | concentration at which peptide monomers were predominant ([4]; FPLC, allowing for ~10-fold dilution on the columns, PBS pH 7.4) | MW of the peptide assembly by FPLC ([4]; Superdex Peptide 10/300 GL column, 1 mg peptide/ml, PBS, A215, calibrated with (Gly)6, aprotinin, ribonuclease A) | gel-filtration profile after incubation at 37 °C ([4]; incubation at 37 °C for 24 h, data not shown) | concentration of saturation in cholesterol efflux (J774 mouse macrophages) | concentration range of dissociation of the tetrameric assembly to monomers [5] | α-helical content, extensively diluted sample ([2]; 6 μM, i.e. 18 μg/ml, 10 mM phosphate buffer pH 7.4, 25 °C) | α-helical content with 50% TFE compared to controls with no TFE ([2]; 0.2 mg/ml, 10 mM phosphate pH 7.4, 30 min TFE at 25 °C, n=3) | 222/208 ellipticity ratio ([2]; 50% TFE) | α-helical content ([2]; lipid-free peptide, 10 mM phosphate buffer pH 7.4, 25 °C, 0.2 mg/ml (62 μM), from molar ellipticity at 222 nm, mean ± SD, n=4)
1 | Ac-DWFKAFYDKVAEKFKEAF-NH2 [peptide 4F, reference compound] | aggregated as high molecular weight (HMW) species | ~1000 µg/mL | 49% | 28% |  |  |  |  |  |  |  |  |  |  |  |  | 
2 | Ac-EVRSKLEEWFAAFREFAEEFLARLKS-NH2 [ATI-5261] | low molecular weight (LMW) band |  |  |  | ~4 times and 4.1 times | Little or no aggregation | not altered | ≤ 25000 ng/mL | < 25000 ng/mL | 12.8 kDa | not altered | 3 µg/mL | 0.5 to 0.025 mg/ml | 82.6% | remained unchanged | < 1 | 74.1±6.8%
